In assay [1] the test system is Rattus norvegicus. Put plainly: In vivo triglyceride lowering activity dosed at 0.10 % of the diet. It counts as functional. Put shortly: (§1)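 Normal rats were dosed in the diet. Serum sterol and triglyceride levels were measured and expressed as the mean percent of control values. Significance versus control was reported at p < 0.05, 0.01 and 0.001.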
For assay [2], the system named is Rattus norvegicus. Put plainly: In vivo sterol lowering activity at dose of 0.10 % of the diet. Format: functional. An outline of the steps: as §1
The subject of assay [3] is Rattus norvegicus. Put plainly: In vivo sterol lowering activity when dosed as 0.03 % of the diet. It counts as functional. An outline of the steps:
as §1

Assay [4] concerns Rattus norvegicus. Put plainly: In vivo triglyceride lowering activity when dosed as 0.01 % of the diet. It counts as functional. Put shortly:
as §1

Assay [5] concerns Rattus norvegicus. Put plainly: In vivo triglyceride lowering activity when dosed at 0.03 % of the diet. Format: functional. An outline of the steps:
as §1

Assay [6] deals with Rattus norvegicus. Put plainly: In vivo sterol lowering activity when dosed as 0.01 % of the diet. It counts as functional. Put shortly: as §1
Assay [7] has as its target T1, Sterol O-acyltransferase 1 (Rattus norvegicus) (UniProt O70536).
T1 sequence (whole entry): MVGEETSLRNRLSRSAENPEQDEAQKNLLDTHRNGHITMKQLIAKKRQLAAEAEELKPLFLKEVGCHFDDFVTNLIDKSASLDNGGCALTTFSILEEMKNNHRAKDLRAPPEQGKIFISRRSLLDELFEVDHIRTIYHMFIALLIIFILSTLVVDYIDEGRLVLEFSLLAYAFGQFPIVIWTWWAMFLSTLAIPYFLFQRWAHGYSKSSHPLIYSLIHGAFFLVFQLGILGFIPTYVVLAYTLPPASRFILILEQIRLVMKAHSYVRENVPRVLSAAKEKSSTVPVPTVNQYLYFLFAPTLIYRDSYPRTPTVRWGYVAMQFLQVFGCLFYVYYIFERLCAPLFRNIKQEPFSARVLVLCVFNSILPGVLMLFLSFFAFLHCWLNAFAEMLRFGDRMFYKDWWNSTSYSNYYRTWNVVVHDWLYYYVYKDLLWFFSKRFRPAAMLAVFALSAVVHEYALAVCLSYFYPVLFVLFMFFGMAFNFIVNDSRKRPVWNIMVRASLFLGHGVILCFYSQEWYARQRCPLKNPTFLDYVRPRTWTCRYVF
Put plainly: In vitro inhibition of acyl coenzyme A:cholesterol acyltransferase. Further details: concentration or dose not given beside the values. The conditions noted are these: concentration not given here. An outline of the steps: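 Enzyme fatty acyl-CoA:cholesterol acyltransferase (ACAT), assayed in vitro at a single drug concentration of 5.2 μg/mL. The value is the mean percent inhibition of enzyme activity.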

For the molecule `CCCCCCCCCCCCCCCCNc1ccc(C2=NCCCO2)cc1`, the “serum triglyceride, percent of control” value in the assay with Rattus norvegicus [1] was <68%. In addition, the entries for the “serum sterol level, percent of control” value in the assay on Rattus norvegicus [2] and in the assay on Rattus norvegicus [3] were <87% and 100%, respectively. In addition, the figures for the “serum triglyceride level, percent of control” value in the assay on Rattus norvegicus [4] and in the assay on Rattus norvegicus [5] were 99% and 127%, respectively. For the same molecule, the “serum sterol level, % of control” value in the assay on Rattus norvegicus [6] came to 97%. This molecule showed an inhibition in assay [7] of 2%.

Take `CCCCCCCCCCCCCCCCNc1ccc(C2SCCCS2)cc1`: the “serum triglyceride, percent of control” value in the assay on Rattus norvegicus [1] is listed as 91%. The results for the “serum sterol level, percent of control” value in the assay with Rattus norvegicus [2] and in the assay with Rattus norvegicus [3] were 93% and 92%, respectively. Further, the “serum triglyceride level, percent of control” value in the assay with Rattus norvegicus [4] is 105%; in the assay on Rattus norvegicus [5], 114%. In addition, the “serum sterol level, % of control” value with Rattus norvegicus [6] was 102%. In addition, the inhibition in assay [7] was determined as 9%.

As to `CCCCCCCCCCCCCCCCNc1ccc(C(C)(C)C(=O)O)cc1`, the “serum triglyceride, percent of control” value with Rattus norvegicus [1] worked out at 116%. Moreover, the “serum sterol level, percent of control” value with Rattus norvegicus [2] came to 107%; in the assay on Rattus norvegicus [3] it was 111%. Also, the “serum triglyceride level, percent of control” value with Rattus norvegicus [4] stood at 109%; in the assay with Rattus norvegicus [5], 121%. The “serum sterol level, % of control” value in the assay on Rattus norvegicus [6] is given as 93%. For the same molecule, the inhibition in assay [7] was < 27%.

For `CCCCCCCCCCCCCCCCNc1ccc(C(=O)OCC2CO2)cc1` (stereo not drawn), the “serum triglyceride, percent of control” value in the assay with Rattus norvegicus [1] is <53%. Besides, the “serum sterol level, percent of control” value with Rattus norvegicus [2] and in the assay with Rattus norvegicus [3] was <75% throughout. Also, the “serum triglyceride level, percent of control” value in the assay with Rattus norvegicus [4] is <74%; in the assay with Rattus norvegicus [5], <60%. Moreover, the “serum sterol level, % of control” value in the assay with Rattus norvegicus [6] was 92%. In assay [7], this molecule displayed an inhibition of 13%.

With `CCCCCCCCCCCCCCCCNc1ccc(C(=O)NCC(=O)OCC)cc1`, in the assay with Rattus norvegicus [1], the “serum triglyceride, percent of control” value is given as <69%. Besides, the “serum sterol level, percent of control” value is listed as 92% with Rattus norvegicus [2] and 96% with Rattus norvegicus [3]. Further, the “serum triglyceride level, percent of control” value with Rattus norvegicus [4] was 78%; with Rattus norvegicus [5], 74%. The “serum sterol level, % of control” value in the assay with Rattus norvegicus [6] stood at 92%. Moreover, in assay [7], the inhibition was determined as 16%.

Regarding `CCCCCCCCCCCCCCCCNc1ccc(C2OCCO2)cc1`, the “serum triglyceride, percent of control” value with Rattus norvegicus [1] is <47%. In addition, the entries for the “serum sterol level, percent of control” value with Rattus norvegicus [2] and in the assay on Rattus norvegicus [3] were <71% and <77%, respectively. The entries for the “serum triglyceride level, percent of control” value in the assay with Rattus norvegicus [4] and with Rattus norvegicus [5] were 100% and 82%, respectively. For the same molecule, in the assay with Rattus norvegicus [6], the “serum sterol level, % of control” value is on record as <85%. In assay [7], this molecule yielded an inhibition of 0%.

Take `CCCCCCCCCCCCCCN(CC)c1ccc(C(=O)O)cc1`: the “serum triglyceride, percent of control” value in the assay with Rattus norvegicus [1] was found to be 80%. Also, the figures for the “serum sterol level, percent of control” value in the assay on Rattus norvegicus [2] and in the assay with Rattus norvegicus [3] were 88% and 98%, respectively. Further, the “serum triglyceride level, percent of control” value is listed as 90% with Rattus norvegicus [4] and 92% in the assay on Rattus norvegicus [5]. Besides, in the assay on Rattus norvegicus [6], the “serum sterol level, % of control” value was found to be 93%. Besides, the inhibition in assay [7] is < 38%.

For `CCCCCCCCCCCCCCCCNc1ccc(CCC(=O)OCC)cc1`, in the assay with Rattus norvegicus [1], the “serum triglyceride, percent of control” value is <45%. Also, the “serum sterol level, percent of control” value is 84% with Rattus norvegicus [2] and 89% in the assay on Rattus norvegicus [3]. Further, the figures for the “serum triglyceride level, percent of control” value in the assay on Rattus norvegicus [4] and in the assay with Rattus norvegicus [5] were 96% and 88%, respectively. In addition, the “serum sterol level, % of control” value in the assay with Rattus norvegicus [6] is listed as 89%. The inhibition in assay [7] turned out to be 7%.

In the case of `CCCCCCCCCCCCCCCCNc1ccc(C(=O)SCCO)cc1`, the “serum triglyceride, percent of control” value in the assay on Rattus norvegicus [1] is reported as <59%. Further, the “serum sterol level, percent of control” value with Rattus norvegicus [2] is reported as <84%; in the assay with Rattus norvegicus [3], <86%. For the same molecule, the figures for the “serum triglyceride level, percent of control” value in the assay with Rattus norvegicus [4] and with Rattus norvegicus [5] were 70% and 74%, respectively. In addition, in the assay on Rattus norvegicus [6], the “serum sterol level, % of control” value was <87%. Moreover, the inhibition in assay [7] worked out at 1%.
